SR-BI DiI inh: mouse SR-BI HDL lipid transfer inhibition; Q61009; ldlA[mSR-BI] CHO cells, DiI-HDL uptake fluorescence, 3 h; inhibition, % at 12.5 µM; actives 0.96% (n = 320,000); AID 488896;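 active = mean replicate inhibition of at least 70% and a set share of replicates each scoring 70 or more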;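 also: 0% = median of neutral control wells and 100% = median of positive control wells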
CDK5 inh: CDK5/p35 (human) kinase inhibition; Recombinant CDK5/p35, ADP-Glo luminescence, 60 min; inhibition, % at 10 µM; actives 0.01% (n = 330,000); AID 488839;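 active = highest replicate inhibition of at least 50% and at least 75% of replicates reaching 50%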;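 also: plate controls were DMSO neutral control for no effect and GW8510 at 10 µM for full effect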
dFosB act: activators of mouse delta FosB homodimer. P13346. purified delta FosB, TAMRA-CDK5 oligo fluorescence polarization; percent of positive-control signal above neutral wells. activation, % at 25 µM. actives 0.99% (n = 340,000);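 active = mean activation above about 17%, with every replicate also reaching it, limit read from the data, passing the limit was not always enough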
Target sequence (P13346 whole entry, looked up): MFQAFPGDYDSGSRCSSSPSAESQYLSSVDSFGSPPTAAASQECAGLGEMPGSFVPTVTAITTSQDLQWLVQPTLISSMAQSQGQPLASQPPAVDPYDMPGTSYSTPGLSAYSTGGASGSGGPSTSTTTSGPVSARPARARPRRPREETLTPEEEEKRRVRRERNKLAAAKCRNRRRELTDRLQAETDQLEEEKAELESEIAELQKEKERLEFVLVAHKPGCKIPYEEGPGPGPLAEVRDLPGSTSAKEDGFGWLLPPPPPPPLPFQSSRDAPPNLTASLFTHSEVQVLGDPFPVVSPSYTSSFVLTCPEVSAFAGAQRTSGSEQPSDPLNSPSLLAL
SR-BI uptake up: SR-BI HDL lipid transfer activation. CHO ldlA[mSR-BI] cells, DiI-HDL uptake fluorescence, 3 h; 100 = double the neutral-control signal. activation, % at 12.5 µM. actives 0.096% (n = 320,000);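 active = mean replicate activation of at least 60% and every replicate at or above 60%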;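 also: 0% = median plate neutral-control signal and 100% = twice that signal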
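Test system: SR-BI-overexpressing, LDLR-lacking CHO cells. Measured by: DiI fluorescence, bottom read. Medium: Ham's F12 with 0.5% BSA, HEPES 25 mM, pH 7.4. Timing: 3 h uptake period with compound, 37 °C.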
NSD2 inh: NSD2 (human) methyltransferase inhibition; NSD2 peptide methylation, AlphaScreen, 120 min; actives 0.54% (n = 310,000); O96028; inhibition, % at 12.5 µM
Dyrk1A ADPGlo: inhibitors of rat Dyrk1A kinase. ADP-Glo luminescence, NFATc1 peptide. inhibition, % at 12.5 µM. actives 0.43% (n = 310,000). AID 504441;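 also: plate controls were vehicle with enzyme for no effect and no enzyme for full effect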
Dyrk1A artifact: counter-screen for Dyrk1A inhibitors: ADP-Glo luciferase artifacts; AID 588348; shares compounds with Dyrk1A ADPGlo; AC50, µM (doses to about 12 µM), for inactives: at the highest dose activity change, negative = inhibition; ADP-Glo luciferase artifact assay, no Dyrk1A, luminescence; 1,300 tested, under 10 active;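 active = fitted half-maximal dose AC50 no more than ten times the top valid tested dose, with luminescence dropping as dose rises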
Alpha artifact: counter-screen for NSD2 inhibitors: AlphaScreen artifacts; actives 9.4% (n = 1,500); AID 1053174; shares compounds with NSD2 inh; AlphaScreen artifact counterscreen, preloaded methylated H4 peptide; AC35, µM (doses to about 10 µM), inactives show at the top dose activity change, negative = signal loss; call rule not given here
An asterisk follows results filed as active; / = not tested or not shown; + = active, no number; ! = not confirmed by another sample. Sampled rows, rich in hits. Any-hit rate of the full collection: about 2.5%. Rule as the data show it, unless noted: active = inhibition above about 50%; inactive = the rest.

SMILES | SR-BI DiI inh | CDK5 inh | dFosB act | SR-BI uptake up | NSD2 inh | Dyrk1A ADPGlo | Alpha artifact | others
CC(NC(=O)COC(=O)c1ccc([N+](=O)[O-])s1)c1ccccc1 (stereo unspecified) | 7 | 1 | -3 | -7 | 66* | 56* | -5% | Dyrk1A artifact=8%
Nc1ccc2c(c1)C(=O)C(=O)c1ccccc1-2 | 5 | 2 | 1 | -5 | 112* | 89* | -8% | Dyrk1A artifact=7%
COc1cc(C)c2sc3ccccc3c(=O)c2c1NCCN(C)C | / | / | / | / | 161* | / | 3.2µM*
N#Cc1nc(-c2cccs2)oc1NCc1ccccc1Cl | 5 | -1 | 1 | -5 | 2 | 51* | / | Dyrk1A artifact=11%
Nc1nc(NCC2CCCO2)nc(Nc2cccc(F)c2)c1[N+](=O)[O-] (stereo unspecified) | 3 | 2 | 10 | -3 | -3 | 2 | /
NC1=NC(=O)/C(=C/c2ccc(OCC(=O)O)cc2)S1 | 2 | 1 | -6 | -2 | 0 | -2 | /
CCOc1cccc(-c2c(C(=O)N/N=C/c3ccc(C)s3)nnn2-c2nonc2N)c1 | 16 | -1 | -2 | -16 | 1 | 12 | /
O=c1c(OC2OC(CO)C(O)C(O)C2O)c(-c2ccc(O)c(O)c2)oc2cc(O)cc(O)c12 (stereo unspecified) | 11 | -4 | 9 | -11 | / | 75* | / | Dyrk1A artifact=9%
Nc1ccc2c(c1)Cc1cc([N+](=O)[O-])ccc1-2 | 26 | -2 | 2 | -26 | 3 | 7 | /
COc1cc2c(C#N)c(N3CCCC3)nc(N)c2c(N)n1 | 35 | 0 | -4 | -35 | 68* | 53*! | -2% | Dyrk1A artifact=12%
CCCCn1c(NC(=O)c2ccco2)c(S(=O)(=O)c2ccc(C)cc2)c2nc3ccccc3nc21 | 1 | 1 | 0 | -1 | / | -1 | /
Cc1cc(C(=O)COC(=O)c2ccc([N+](=O)[O-])o2)c(C)n1CC1CCCO1 (stereo unspecified) | -22 | -1 | -7 | 22 | 54* | / | -5%
Cc1c([N+](=O)[O-])cc(N2C(=O)C=CC2=O)cc1[N+](=O)[O-] | 48 | 1 | -9 | -48 | 55* | / | -1%
C[C@@H]1C=C(C(=O)NCc2nc3ccccc3[nH]2)O[C@H](OCCCCO)C1 | -13 | -1 | 1 | 13 | / | 51* | / | Dyrk1A artifact=11%
COc1cccc(Nc2ncnc3sc(C)cc23)c1 | 35 | 17 | -4 | -35 | 0 | 77* | / | Dyrk1A artifact=11%
COc1ccc(C(=O)C(OC(=O)c2ccc(C)c(NC(C)=O)c2)c2ccccc2)cc1 (stereo unspecified) | 16 | -2 | -8 | -16 | 50* | -1 | -5%
COc1c(O)ccc(/C=C(\C#N)c2nc3ccccc3[nH]2)c1[N+](=O)[O-] | -17 | / | -9 | 17 | 25 | 73* | / | Dyrk1A artifact=8%
COc1ccccc1NC(=O)C(C)OC(=O)CCNS(=O)(=O)c1cccc(C(F)(F)F)c1 (stereo unspecified) | -14 | 0 | -8 | 14 | 105* | 4 | -3%
O=S(=O)(NCCN1CCOCC1)c1ccc(F)c(Cl)c1 | -8 | 0 | 0 | 8 | -3 | 1 | /
CC(=O)c1ccc(NC(=O)COC(=O)c2ccc(F)cc2F)cc1 | -1 | 0 | -9 | 1 | / | -2 | /
Cc1ccccc1CSc1nnc(NC(=O)C2COc3ccccc3O2)s1 (stereo unspecified) | -28 | -4 | -6 | 28 | -1 | 5 | /
O=C(C1CCCN1S(=O)(=O)c1ccc([N+](=O)[O-])cc1)N1CCc2ccccc2C1 (stereo unspecified) | / | / | / | / | 2 | / | /
CC(C)[C@H](NC(=O)c1ccccc1)C(=O)OCC(=O)c1ccc2c(c1)NC(=O)CO2 | 10 | 2 | -9 | -10 | 0 | 2 | /
COC(=O)N/N=C1/C/C(=N\NC(=O)OC)c2ccccc21 | 2 | -7 | -16 | -2 | 97* | 5 | -5%
CN(C(=O)c1ccncc1)C1CCCCC1 | -20 | 1 | 0 | 20 | 1 | -1 | /
SMILES | SR-BI DiI inh | CDK5 inh | dFosB act | SR-BI uptake up | NSD2 inh | Dyrk1A ADPGlo | Alpha artifact | others
NC1=NC(=O)/C(=C\c2ccc(O)c([N+](=O)[O-])c2)S1 | -11 | -1 | 3 | 11 | 1 | 79* | / | Dyrk1A artifact=9%
CN(C)CCNC(=O)c1ccc(CS(=O)(=O)c2c(Cl)cccc2Cl)o1 | -23 | 1 | -4 | 23 | / | 6 | /
COc1ccc(-c2sc3ccc(OC)cc3c2-c2ccc(OC)c(F)c2)cc1 | 59 | 1 | 2 | -59 | / | 3 | /
Nc1ncnc(NCc2ccccc2)c1[N+](=O)[O-] | -28 | 0 | -2 | 28 | 53* | 1 | -1%
Cc1cc(Cl)cc(Br)c1OCCCN1C(=O)NC(C)(C)C1=O | 27 | -1 | 3 | -27 | 73* | 4 | -3%
CC(=O)N1Cc2ccccc2CC1C(=O)NCc1ccccc1F (stereo unspecified) | -6 | -1 | 2 | 6 | -3 | -1 | /
COc1ccc2c(c1)Cc1sc(NC(=O)c3ccccc3)nc1-2 | 35 | 0 | 2 | -35 | 128* | -2 | -5%
Nc1ccc(-c2ccc(C(=O)O)s2)cn1 | -31 | 2 | 5 | 31 | 0 | 71* | / | Dyrk1A artifact=7%
COc1ccc(-c2cc3ccc(OC)cc3cn2)cc1 | 17 | 0 | -2 | -17 | / | 3 | /
O=C(Nc1nc2c(s1)CCCC2)c1ccc(S(=O)(=O)N2CCCc3ccccc32)cc1 | 25 | 2 | 2 | -25 | -3 | 1 | /
O=C(O)c1ccc(N=c2oc3cc(O)ccc3cc2C(=O)NCc2ccccc2)cc1 | -11 | 1 | -7 | 11 | 10 | 35 | /
COc1ccc2cc(-c3cccnc3)ncc2c1 | 12 | 5 | -2 | -12 | / | 68* | / | Dyrk1A artifact=12%
C=CCOc1ccc(/C=C2\SC(=Nc3cccnc3)NC2=O)cc1 | 19 | -3 | -13 | -19 | 6 | 61* | / | Dyrk1A artifact=8%
C=CCn1cc(C(=O)OCC)c(=O)c2ccc(F)cc21 | -6 | 0 | -10 | 6 | / | 3 | /
COc1ccc(C2CCCCCN2C(=O)C2CCN(S(=O)(=O)c3cccc(C(C)=O)c3)CC2)cc1 (stereo unspecified) | -11 | -1 | -10 | 11 | -1 | -3 | /
COC(=O)c1cc(C)nc2c1C(=O)C(=O)C=C2N1CCOCC1 | -25 | 5 | -6 | 25 | + | 61* | -1% | Dyrk1A artifact=8%
O=C(/C=C/c1ccc2c(c1)OCO2)Nc1nc(-c2ccccc2)cs1 | 20 | -3 | 4 | -20 | 5 | 0 | /
COc1ccc(NC(=S)Nc2cccc3cnccc23)cc1 | -25 | / | -5 | 25 | 55* | 56* | 4% | Dyrk1A artifact=7%
